The source made the active and inactive calls. No cut-off for these calls is given here. A value given as a limit tells only on which side of the number the result lay.

Consider eleven compounds from ChEMBL document CHEMBL1143149, “Synthesis, metal ion binding, and biological evaluation of new anticancer 2-(2'-hydroxyphenyl)benzoxazole analogs of UK-1” (Bioorg Med Chem, 2008).

Experiment [1] is described as follows: Enhancement of DNA binding affinity in presence of Cu2+/Ni2+.
Experiment [2] has as its system MCF7. The experiment in a line: Cytotoxicity against human MCF7 cells by Alamar blue assay. Format: functional, cell-based. A digest of the protocol: (§1)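 MCF-7 cells in improved MEM (Richter's) with L-glutamine, 10% FBS and 1% penicillin/streptomycin. 1-3×10^3 cells/well preincubated 24 h at 37 °C, 5% CO2. DMSO solutions added in duplicate at 0.001–50 μM final, then 72 h exposure. AlamarBlue added for 6 h; fluorescence read ex 530/em 590 nm. IC50 by sigmoidal fit of % growth against time-zero and vehicle.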

The test system of experiment [3] is A549. The experiment in a line: Cytotoxicity against human A549 cells by Alamar blue assay. Format: functional, cell-based. A digest of the protocol: (§2)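 A549 cells in Ham's F-12 (Kaighn's) with 10% FBS and 1% penicillin/streptomycin. Seeded at 1-3×10^3 cells/well for 24 h at 37 °C, 5% CO2. Compound in DMSO added in duplicate at 0.001–50 μM final, then 72 h. Fresh medium plus AlamarBlue for 6 h; fluorescence ex 530/em 590 nm. % growth relative to time-zero and vehicle; IC50 from Hill-equation non-linear fit.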
On the technique in general: Alamar Blue is a resazurin reagent that responds to reducing activity.

For experiment [4], the system named is A549. The experiment in a line: Cytotoxicity against human A549 cells after 24 hrs. It is filed as functional, cell-based. The settings on record: A549, 24 h.
Experiment [5] concerns A549. The experiment in a line: Cytotoxicity against human A549 cells after 72 hrs. It is filed as functional, cell-based. The conditions noted are these: A549, 72 h. A digest of the protocol: as §2
Experiment [6] has as its system MCF7. The experiment in a line: Cytotoxicity against human MCF7 cells after 72 hrs. Format: functional, cell-based. The conditions noted are these: MCF7, 72 h. An outline of the steps: as §1
The subject of experiment [7] is MCF7. The experiment in a line: Cytotoxicity against human MCF7 cells after 24 hrs. The conditions noted are these: MCF7, 24 h. It is filed as functional, cell-based.
In experiment [8] the test system is A549. The experiment in a line: Cytotoxicity against human A549 cells after 72 hrs in presence of CuCl2. Format: functional, cell-based. The conditions noted are these: A549, 72 h. A digest of the protocol:
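A549 cells in Ham's F-12 (Kaighn's) with 10% FBS and penicillin/streptomycin. Compound plus 10 μM CuCl2 for 72 h at 37 °C, 5% CO2, in duplicate. Viability by AlamarBlue fluorescence (ex 530/em 590 nm) after 6 h. IC50 from non-linear fit of % growth versus time-zero and vehicle controls.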

For experiment [9], the system named is A549. The experiment in a line: Cytotoxicity against human A549 cells after 24 hrs in presence of CuCl2. Format: functional, cell-based. The conditions noted are these: A549, 24 h.
The test system of experiment [10] is MCF7. The experiment in a line: Cytotoxicity against human MCF7 cells after 24 hrs in presence of CuCl2. It is filed as functional, cell-based. The settings on record: MCF7, 24 h.
The subject of experiment [11] is MCF7. The experiment in a line: Cytotoxicity against human MCF7 cells after 72 hrs in presence of CuCl2. Format: functional, cell-based. The conditions noted are these: MCF7, 72 h. An outline of the steps:
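MCF-7 cells in Richter's improved MEM with 10% FBS. Compound given with 10 μM CuCl2 for 72 h at 37 °C, 5% CO2, in duplicate. AlamarBlue for 6 h, fluorescence ex 530/em 590 nm. IC50 by non-linear Hill fit of % growth referenced to time-zero and vehicle wells.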

One may read the IC50 as the concentration that gives 50% inhibition. In the case of `O=C(NCCOCCO)c1cccc2oc(-c3ccccc3O)nc12`, the outcome in experiment [1] was inactive. For the same compound, the IC50 was over 50 µM in the experiment with MCF7 [2] and 41 µM in the experiment on A549 [3].

Consider `CCCCNC(=O)c1cccc2oc(-c3ccccc3O)nc12`, for which the result in experiment [1] was Active. Besides, the IC50 came to 30 µM in the experiment on MCF7 [2] and 14 µM in the experiment on A549 [3].

In the case of `COc1ccccc1-c1nc2c(C(=O)O)cccc2o1`, the IC50 in the experiment with MCF7 [2] and in the experiment with A549 [3] was over 50 µM in each case.

As to `O=C(NCCCCCCO)c1cccc2oc(-c3ccccc3O)nc12`, the result in experiment [1] was inactive. In addition, the IC50 is 31 µM in the experiment with MCF7 [2] and 39 µM with A549 [3].

On to `CO[C@@]12[C@H](COC(N)=O)C3=C(C(=O)C(C)=C(N)C3=O)N1C[C@@H]1N[C@@H]12` [MITOMYCIN], for which the IC50 in the experiment with A549 [4] was determined as 4.5 µM; in the experiment with A549 [5], 0.24 µM; in the experiment with MCF7 [6] it was 1.2 µM; with MCF7 [7], 5 µM.

Take `COC(=O)c1cccc2oc(-c3ccccc3O)nc12`: the outcome in experiment [1] was Active. For the same compound, the figures for the IC50 in the experiment on MCF7 [2] and in the experiment with A549 [3] were 4 µM and 12 µM, respectively.

With `CNC(=O)c1cccc2oc(-c3ccccc3O)nc12`, the outcome in experiment [1] was Active. The IC50 with MCF7 [2] turned out to be 10 µM; with A549 [3], 11 µM.

For `CCOC(=O)c1cccc2oc(-c3ccccc3O)nc12`, in experiment [1], the result was Active. For the same compound, the IC50 with MCF7 [2] stood at 15 µM; in the experiment on A549 [3], 40 µM.

With `O=C(OCCOCCOCCOCCO)c1cccc2oc(-c3ccccc3O)nc12`, in [1], the outcome was Active. Moreover, the IC50 came to 13 µM with MCF7 [2] and 11 µM in the experiment with A549 [3].

Regarding `COC(=O)c1cccc2oc(-c3cccc4oc(-c5ccccc5O)nc34)nc12`, the IC50 in the experiment on A549 [8] was 0.2 µM; in the experiment with A549 [4] it was 17 µM; in the experiment with A549 [5], 1 µM; in the experiment with MCF7 [6], 1.7 µM; with MCF7 [7] it was 31 µM; in the experiment on A549 [9] it was 4.5 µM. Also, the IC50 is 4.6 µM in the experiment on MCF7 [10] and 1.2 µM in the experiment with MCF7 [11].

Consider `COC(=O)c1cccc2nc(-c3ccccc3O)oc12`, for which the figures for the IC50 in the experiment on MCF7 [2] and in the experiment with A549 [3] were 7 µM and 35 µM, respectively.
